Active and inactive are the calls of the source. The calls are words filed in the database; no cut-off is given here.
Columns and labels:
[1] = Inhibition of Dengue virus recombinant […] RNA dependent RNA polymerase using […] by SPA
How it was run: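 Purified recombinant dengue 2 NS5 polymerase at 50 nM, preincubated 1 h at room temperature with compound over a range of concentrations and annealed poly(C)/biotin-oligo G template. Buffer: 50 mM Tris-HCl pH 7.0, 10 mM KCl, 2 mM MgCl2, 2 mM MnCl2, 1 mM β-mercaptoethanol, 0.05% CHAPS. Stopped with EDTA and streptavidin SPA beads, then scintillation counting. Duplicates, average of at least two experiments.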

[2] = target: T1, DNA polymerase alpha catalytic subunit (Homo sapiens, UniProt P09884); assay: Inhibition of human DNA polymerase alpha
T1 sequence (P09884 whole entry): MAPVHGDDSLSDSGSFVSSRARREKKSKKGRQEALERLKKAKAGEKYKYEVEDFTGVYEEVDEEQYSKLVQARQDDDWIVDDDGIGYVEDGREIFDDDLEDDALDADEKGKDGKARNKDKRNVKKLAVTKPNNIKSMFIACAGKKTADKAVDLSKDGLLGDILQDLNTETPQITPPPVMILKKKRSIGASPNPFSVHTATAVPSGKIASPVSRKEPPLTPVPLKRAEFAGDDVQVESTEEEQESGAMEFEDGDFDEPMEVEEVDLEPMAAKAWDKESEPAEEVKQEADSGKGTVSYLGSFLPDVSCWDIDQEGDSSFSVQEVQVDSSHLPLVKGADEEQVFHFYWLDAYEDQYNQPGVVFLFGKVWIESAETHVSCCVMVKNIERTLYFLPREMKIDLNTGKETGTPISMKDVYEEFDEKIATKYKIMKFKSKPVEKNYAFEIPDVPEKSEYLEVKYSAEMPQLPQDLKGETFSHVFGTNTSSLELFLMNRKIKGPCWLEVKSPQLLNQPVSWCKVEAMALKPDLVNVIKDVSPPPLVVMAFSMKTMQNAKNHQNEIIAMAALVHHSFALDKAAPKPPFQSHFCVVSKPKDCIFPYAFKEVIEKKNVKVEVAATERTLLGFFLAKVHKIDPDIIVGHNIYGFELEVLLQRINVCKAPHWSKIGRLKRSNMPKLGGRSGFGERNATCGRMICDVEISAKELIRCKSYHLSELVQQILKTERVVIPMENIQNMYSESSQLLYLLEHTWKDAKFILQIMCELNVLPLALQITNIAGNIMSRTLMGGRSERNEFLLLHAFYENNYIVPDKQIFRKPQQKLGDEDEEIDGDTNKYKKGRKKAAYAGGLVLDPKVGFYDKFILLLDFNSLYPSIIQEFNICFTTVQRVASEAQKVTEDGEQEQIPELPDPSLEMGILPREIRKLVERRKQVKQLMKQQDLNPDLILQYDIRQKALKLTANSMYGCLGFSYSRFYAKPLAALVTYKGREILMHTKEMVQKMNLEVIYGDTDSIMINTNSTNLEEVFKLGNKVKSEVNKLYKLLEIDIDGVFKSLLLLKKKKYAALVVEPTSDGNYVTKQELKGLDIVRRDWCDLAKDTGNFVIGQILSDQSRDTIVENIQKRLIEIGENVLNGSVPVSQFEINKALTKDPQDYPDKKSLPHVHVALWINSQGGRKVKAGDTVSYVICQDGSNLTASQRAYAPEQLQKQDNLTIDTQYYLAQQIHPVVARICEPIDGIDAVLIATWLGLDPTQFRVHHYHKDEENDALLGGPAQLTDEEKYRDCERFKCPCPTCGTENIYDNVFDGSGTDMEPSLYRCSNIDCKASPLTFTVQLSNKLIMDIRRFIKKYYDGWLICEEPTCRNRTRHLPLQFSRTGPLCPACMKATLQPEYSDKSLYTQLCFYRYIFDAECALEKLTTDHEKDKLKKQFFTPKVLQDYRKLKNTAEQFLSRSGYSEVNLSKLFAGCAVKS

DNA polymerase beta = DNA polymerase beta (Homo sapiens, UniProt P06746); assay: Inhibition of human DNA polymerase beta
[3] = Inhibition of HCV RNA dependent RNA polymerase; parameters: species or system Hepacivirus hominis
Dengue virus = assay: Irreversible inhibition of Dengue virus recombinant […] RNA dependent RNA polymerase under ultraviolet light irradiation

SMILES	IC50 [1] [µM]	other results
COc1ccc(C(=O)O)c(NS(=O)(=O)c2cccc(-c3cnn(Cc4ccccc4)c3)c2)c1	9.99	
NC(=O)c1ccccc1NS(=O)(=O)c1cccc(-c2cnn(Cc3ccccc3)c2)c1	> 20	
O=S(=O)(Nc1ccccc1)c1cccc(-c2cnn(Cc3ccccc3)c2)c1	> 20	
O=C(O)c1ccc(F)cc1NS(=O)(=O)c1cccc(-c2cnn(Cc3ccc4ccccc4c3)c2)c1	0.26	IC50 [2]: > 20 µM; IC50 (DNA polymerase beta): > 20 µM; IC50 [3]: > 20 µM
CC1=NN(c2cccc(S(=O)(=O)Nc3ccccc3C(=O)O)c2)C(=O)C1	7.2	
O=C(O)c1cc(Cl)ccc1NS(=O)(=O)c1cccc(-c2cnn(Cc3ccccc3)c2)c1	2.56	
COc1cc(NS(=O)(=O)c2cccc(-c3cnn(Cc4ccccc4)c3)c2)c(C(=O)O)cc1OC	> 20	
CC(C)Cn1cc(-c2cccc(S(=O)(=O)Nc3ccccc3C(=O)O)c2)cn1	> 20	
O=C(O)c1ccccc1NS(=O)(=O)c1cccc(-c2cnn(Cc3ccc4ccccc4c3)c2)c1	0.37	
O=C(O)c1c(Cl)cccc1NS(=O)(=O)c1cccc(-c2cnn(Cc3ccccc3)c2)c1	> 20	
O=C(O)c1cccc(NS(=O)(=O)c2cccc(-c3cnn(Cc4ccccc4)c3)c2)c1	> 20	
O=C(O)c1ccc(F)cc1NS(=O)(=O)c1cccc(-c2cnn(Cc3ccccc3)c2)c1	0.37	IC50 [2]: > 20 µM; IC50 (DNA polymerase beta): > 20 µM; IC50 [3]: > 20 µM
O=C(O)c1ccc(NS(=O)(=O)c2cccc(-c3cnn(Cc4ccccc4)c3)c2)cc1	> 20	
O=C(Nc1cccc(Cn2cc(-c3cccc(S(=O)(=O)Nc4ccccc4C(=O)O)c3)cn2)c1)c1ccc(C(=O)c2ccccc2)cc1	1.5	Activity (Dengue virus): Active

Now from value to compound, other results behind:

IC50 [1] [µM]	SMILES	other results
6.77	CC(C)CCn1cc(-c2cccc(S(=O)(=O)Nc3ccccc3C(=O)O)c2)cn1	
0.7	O=C(O)c1ccccc1NS(=O)(=O)c1cccc(-c2cnn(Cc3ccccc3)c2)c1	IC50 [2]: > 20 µM; IC50 (DNA polymerase beta): > 20 µM; IC50 [3]: > 20 µM
18	O=C(O)c1cccc(Cl)c1NS(=O)(=O)c1cccc(-c2cnn(Cc3ccccc3)c2)c1	
> 20	O=C(O)c1ccccc1NS(=O)(=O)c1cccc(-c2cn[nH]c2)c1	
0.77	O=C(O)c1ccc(Cl)cc1NS(=O)(=O)c1cccc(-c2cnn(Cc3ccccc3)c2)c1	
> 20	Cn1cc(-c2cccc(S(=O)(=O)Nc3ccccc3C(=O)O)c2)cn1	
> 20	O=C(O)c1ccccc1NS(=O)(=O)c1cccc(-c2cnn(CCN3CCOCC3)c2)c1	
> 20	COC(=O)c1ccccc1NS(=O)(=O)c1cccc(-c2cnn(Cc3ccccc3)c2)c1	

— ChEMBL document CHEMBL1154753, “N-sulfonylanthranilic acid derivatives as allosteric inhibitors of dengue viral RNA-dependent RNA polymerase” (J Med Chem, 2009)
